According to ChEMBL document CHEMBL1153584 (Eur J Med Chem, 2009):
≈ marks a conversion by molar mass, not a printed value.

Legend:
Assay type in all cases: functional, cell-based
A549 = assay: Anticancer activity against human A549 cells after 72 hrs by sulforhodamine B assay; conditions: A549, 72 h
SK-OV-3 = assay: Anticancer activity against human SKOV3 cells after 72 hrs by sulforhodamine B assay; conditions: SK-OV-3, 72 h
Summary of the method: (§1)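 Cells kept in RPMI 1640 with 10% FBS and passaged with trypsin-EDTA. Seeded at 1-2 × 10^4 cells/well and grown 24 h, then given compounds dissolved in culture medium, in triplicate. Exposure 48 h at 37 °C in 5% CO2. Fixed with cold 10% TCA, stained with 0.4% SRB in 1% acetic acid, dye solubilized in 10 mM Tris base (pH 10.5), absorbance read at 520 nm. IC50 is the concentration giving 50% inhibition.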

SK-MEL-2 = assay: Anticancer activity against human SK-MEL-2 cells after 72 hrs by sulforhodamine B assay; conditions: SK-MEL-2, 72 h; summary of the method: as §1
XF498 = assay: Anticancer activity against human XF498 cells after 72 hrs by sulforhodamine B assay; conditions: XF498, 72 h; summary of the method: as §1
HCT-15 = assay: Anticancer activity against human HCT15 cells after 72 hrs by sulforhodamine B assay; conditions: HCT-15, 72 h; summary of the method: as §1

Row | IC50 (A549) [µg/mL] | IC50 (SK-OV-3) [µg/mL] | IC50 (SK-MEL-2) [µg/mL] | IC50 (XF498) [µg/mL] | IC50 (HCT-15) [µg/mL] | SMILES
1 | 0.16 (≈ 0.339 µM) | 0.24 (≈ 0.509 µM) | 0.11 (≈ 0.233 µM) | 0.42 (≈ 0.89 µM) | 0.31 (≈ 0.657 µM) | CCCCCCCCCCCCCCNC(=O)CCCC[C@@H](C)O[C@@H]1O[C@@H](C)[C@H](O)C[C@H]1O
2 | 0.78 (≈ 1.4 µM) | 0.73 (≈ 1.31 µM) | 0.43 (≈ 0.77 µM) | 0.45 (≈ 0.805 µM) | 0.21 (≈ 0.376 µM) | CCCCCC[C@@H](C)O[C@@H]1O[C@@H](C)[C@H](O)C[C@H]1O[C@@H]1O[C@@H](C)[C@H](OC(=O)CCCC)C[C@H]1OC(=O)CCCC
3 | 0.24 (≈ 0.523 µM) | 0.54 (≈ 1.18 µM) | 0.13 (≈ 0.284 µM) | 0.52 (≈ 1.13 µM) | 0.75 (≈ 1.64 µM) | C[C@H](CCCCC(=O)OCc1cccc(Oc2ccccc2)c1)O[C@@H]1O[C@@H](C)[C@H](O)C[C@H]1O
4 | 0.54 (≈ 1.4 µM) | 0.32 (≈ 0.832 µM) | 0.53 (≈ 1.38 µM) | 0.62 (≈ 1.61 µM) | 0.34 (≈ 0.884 µM) | C=CCN1CCN(C(=O)CCCC[C@@H](C)O[C@@H]2O[C@@H](C)[C@H](O)C[C@H]2O)CC1
5 |  | 0.024 (≈ 0.0442 µM) | 0.015 (≈ 0.0276 µM) | 0.19 (≈ 0.35 µM) | 0.02 (≈ 0.0368 µM) | COc1cccc2c1C(=O)c1c(O)c3c(c(O)c1C2=O)C[C@@](O)(C(=O)CO)C[C@@H]3O[C@H]1C[C@H](N)[C@H](O)[C@H](C)O1 [DOXORUBICIN]
6 | 0.24 (≈ 0.427 µM) | 0.14 (≈ 0.249 µM) | 0.33 (≈ 0.588 µM) | 0.43 (≈ 0.766 µM) | 0.14 (≈ 0.249 µM) | C[C@H](CCCCCCN=[N+]=[N-])O[C@@H]1O[C@@H](C)[C@H](O[C@@H]2O[C@@H](C)[C@H](O)C[C@H]2O)C[C@H]1O[C@@H]1O[C@@H](C)[C@H](O)C[C@H]1O
7 | 0.34 (≈ 0.896 µM) | 0.24 (≈ 0.632 µM) | 0.11 (≈ 0.29 µM) | 0.25 (≈ 0.659 µM) | 0.2 (≈ 0.527 µM) | CCc1ccc(NC(=O)CCCC[C@@H](C)O[C@@H]2O[C@@H](C)[C@H](O)C[C@H]2O)cc1
8 | 0.03 (≈ 0.109 µM) | 0.02 (≈ 0.0724 µM) | 0.07 (≈ 0.253 µM) | 0.09 (≈ 0.326 µM) | 0.05 (≈ 0.181 µM) | C[C@H](CCCCC(=O)O)O[C@@H]1O[C@@H](C)[C@H](O)C[C@H]1O [DAUMONE]
9 | 0.57 (≈ 1.28 µM) | 0.14 (≈ 0.315 µM) | 0.44 (≈ 0.99 µM) | 0.43 (≈ 0.967 µM) | 0.54 (≈ 1.21 µM) | C[C@@H]1CCCCCCCCC(=O)O[C@@H]2C[C@@H](O)[C@H](C)O[C@H]2O[C@@H]2C[C@@H](O)[C@H](C)O[C@H]2O1
10 | 0.64 (≈ 1.14 µM) | 0.32 (≈ 0.571 µM) | 0.33 (≈ 0.588 µM) | 0.43 (≈ 0.767 µM) | 0.53 (≈ 0.945 µM) | CCCCCC[C@H](CCCCCCCCCCC(=O)O)O[C@@H]1O[C@@H](C)[C@H](O[C@@H]2O[C@@H](C)[C@H](O)C[C@H]2O)C[C@H]1O
11 | 0.76 (≈ 1.9 µM) | 0.65 (≈ 1.62 µM) | 0.33 (≈ 0.824 µM) | 0.25 (≈ 0.624 µM) | 0.54 (≈ 1.35 µM) | C[C@H](CCCCC(=O)NCCCN1CCCC1=O)O[C@@H]1O[C@@H](C)[C@H](O)C[C@H]1O
12 | 0.76 (≈ 1.42 µM) | 0.14 (≈ 0.262 µM) | 0.65 (≈ 1.22 µM) | 0.65 (≈ 1.22 µM) | 0.21 (≈ 0.393 µM) | C[C@H](CCCCC1CO1)O[C@@H]1O[C@@H](C)[C@H](O[C@@H]2O[C@@H](C)[C@H](O)C[C@H]2O)C[C@H]1O[C@@H]1O[C@@H](C)[C@H](O)C[C@H]1O (some centres undefined)
13 | 0.07 (≈ 0.101 µM) | 0.07 (≈ 0.101 µM) | 0.09 (≈ 0.13 µM) | 0.05 (≈ 0.0724 µM) | 0.02 (≈ 0.029 µM) | C[C@H](CCCCC(=O)Nc1cccc(Br)c1)O[C@@H]1O[C@@H](C)[C@H](O[C@@H]2O[C@@H](C)[C@H](O)C[C@H]2O)C[C@H]1O[C@@H]1O[C@@H](C)[C@H](O)C[C@H]1O
14 | 0.06 (≈ 0.0971 µM) | 0.03 (≈ 0.0486 µM) | 0.03 (≈ 0.0486 µM) | 0.06 (≈ 0.0971 µM) | 0.02 (≈ 0.0324 µM) | CC1CCN(C(=O)CCCC[C@@H](C)O[C@@H]2O[C@@H](C)[C@H](O[C@@H]3O[C@@H](C)[C@H](O)C[C@H]3O)C[C@H]2O[C@@H]2O[C@@H](C)[C@H](O)C[C@H]2O)CC1
15 | 0.13 (≈ 0.236 µM) | 0.14 (≈ 0.254 µM) | 0.41 (≈ 0.745 µM) | 0.19 (≈ 0.345 µM) | 0.21 (≈ 0.381 µM) | COC(=O)CCCC[C@@H](C)O[C@@H]1O[C@@H](C)[C@H](O[C@@H]2O[C@@H](C)[C@H](O)C[C@H]2O)C[C@H]1O[C@@H]1O[C@@H](C)[C@H](O)C[C@H]1O
16 | 0.08 (≈ 0.13 µM) | 0.01 (≈ 0.0162 µM) | 0.04 (≈ 0.065 µM) | 0.07 (≈ 0.114 µM) | 0.06 (≈ 0.0974 µM) | C[C@H](CCCCC(=O)NCc1ccco1)O[C@@H]1O[C@@H](C)[C@H](O[C@@H]2O[C@@H](C)[C@H](O)C[C@H]2O)C[C@H]1O[C@@H]1O[C@@H](C)[C@H](O)C[C@H]1O
17 | 0.12 (≈ 0.17 µM) | 0.24 (≈ 0.34 µM) | 0.32 (≈ 0.454 µM) | 0.32 (≈ 0.454 µM) | 0.1 (≈ 0.142 µM) | CCCCCC[C@H](CCCCCCCCCCC(=O)OC)O[C@@H]1O[C@@H](C)[C@H](O[C@@H]2O[C@@H](C)[C@H](O)C[C@H]2O)C[C@H]1O[C@@H]1O[C@@H](C)[C@H](O)C[C@H]1O
18 | 0.63 (≈ 1.42 µM) | 0.73 (≈ 1.64 µM) | 0.33 (≈ 0.742 µM) | 0.34 (≈ 0.765 µM) | 0.65 (≈ 1.46 µM) | C[C@@H]1O[C@H]2O[C@@H](C)CCCCCCCCC(=O)O[C@@H]3C[C@@H](O)[C@@H](O[C@H]3C)O[C@@H]2C[C@H]1O
19 | 0.12 (≈ 0.335 µM) | 0.31 (≈ 0.865 µM) | 0.22 (≈ 0.614 µM) | 0.15 (≈ 0.418 µM) | 0.12 (≈ 0.335 µM) | C=CCCCCOC(=O)CCCC[C@@H](C)O[C@@H]1O[C@@H](C)[C@H](O)C[C@H]1O
